First the molecules themselves.
B1: tRNA (parent)
chain: GUUCCGUUGGCGUAAUGGUAACGCGUCUCCCUCCUAAGGAGAAGACUGCGGGUUCGAGUCCCGUACGGAACG

Variants at the floor of the assay were thinned out. Some results are limits rather than exact numbers.

In this data set the parent is B1. The experiment in a line: yeast fitness relative to wild type (ratio to wild type); higher = fitter; tRNA-Arg(CCU), competitive growth, 37 C, YPD. An outline of the steps:
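Variants of the tRNA-Arg(CCU) gene were chemically synthesised with a 3% per-site mutation rate across 69 sites and placed at the native genomic locus in Saccharomyces cerevisiae. Six parallel replicates of the pooled strains were competed in YPD at 37°C for 24 hours, and gene amplicons from the start and end populations were read by 100-nucleotide paired-end sequencing. Darwinian fitness relative to wild type was derived from changes in genotype frequencies. Genotypes required ≥ 100 starting reads, and estimates < 0.5 were set to 0.5.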
With G18A A20U C27G, the yeast fitness was found to be 0.526. With C11U C27U C31A A42G C49G G51A the figure was at most 0.5; with G6A C22G C62G, at most 0.5. With U16G A57G C66U A69U the figure was at most 0.5; with A40U A43C U53C G68A, at most 0.5. Turning to C46G C62U, the yeast fitness was determined as 0.982. Take C4G U35C: the yeast fitness came out at 0.942. As for C11A U13A A42U G50A C55A, the yeast fitness is at most 0.5. Regarding U7G A69U, the yeast fitness is 0.894. With U3A C4U U13A A36U C62A C66U the figure was at most 0.5; with U16G U47A, 0.781; with A15G C29G, 0.635. With U54C G67U the figure was 0.798. As to U3C U47A, the yeast fitness turned out to be 0.907.

As to U8G C34A, the yeast fitness is at most 0.5. With G6A A20G A36G C49G C61A the figure was at most 0.5. With A20U C34G G48C G67A G68C the figure was at most 0.5; with U13A U19C A20U C29G C33G A37G C49U, at most 0.5; with A20G U28A C31U U54A, 0.613.

Regarding C24U A70U, the yeast fitness was 0.881.

As to G6A C61G A70C, the yeast fitness came out at 0.522. With C4G C11A C66G, the yeast fitness is at most 0.5. With A20G C49G the figure was 0.855; with U19G U32C, 1.04.

Turning to A43G C62G, the yeast fitness amounted to 0.752. With G68A A70U the figure was 1.21. Consider C24U U26G, for which the yeast fitness was 0.987. With C29A U35C the figure was at most 0.5; with G12C C30G A37U G41A, at most 0.5. With C30A C31A G38A C49U G52A C66U the figure was at most 0.5. As to G9C U32C U53C, the yeast fitness was at most 0.5.

As to U2G G12A U13A G25C U28A C33A G67U, the yeast fitness is at most 0.5. Regarding U8C G68C, the yeast fitness was determined as 0.958. With A15U U16C G38C G39A A43C C60G A65C the figure was at most 0.5. For the variant U64G A70C, the yeast fitness was 0.755. With A15C G25A A42U A65C G67U the figure was at most 0.5; with C11A C31G C60U, at most 0.5. With C11G C27A C46G G50A C61U the figure was at most 0.5; with C11A C30A G52C A65G, at most 0.5; with U3C C11A, 0.65.

With A57U C61G, the yeast fitness was 0.592.

Regarding C27G A43U U53C, the yeast fitness was at most 0.5. Take U16C C55U A57C G58A: the yeast fitness worked out at 0.593.

Consider A65G C66G A70G, for which the yeast fitness was at most 0.5. Take U8C G9A G17C G56C: the yeast fitness was 0.532.

As for G44A C49U A69C, the yeast fitness amounted to 0.752. On to G44C C49U, for which the yeast fitness was 0.783. With C34U U53C C55U the figure was at most 0.5; with C33U G38A C46U U64C, 0.536; with C5G G12U A45U A57U, at most 0.5. With G18C C30A the figure was 0.642; with G18A G68A, 0.795.

For U7G U13A A69U, the yeast fitness stood at 0.629. With G6C U16G the figure was 0.68; with C5U A20C A43G, 0.658.

In the case of U8C C22U C31U, the yeast fitness came to 0.54. With A15U A36G G51C C55G the figure was at most 0.5; with G18C C27G, 0.61. As to G25C C49U G51A A57G, the yeast fitness is at most 0.5. Regarding C4U U19A C31G A65C C66U, the yeast fitness is at most 0.5.

On to C29U G38C G63A, for which the yeast fitness was at most 0.5. In the case of A20U C34G A42G A43U A65G, the yeast fitness stood at 0.573. With U2G U28A C33U C46G the figure was at most 0.5; with U2A A15C, 0.685. As for G10C G25A U26C C46G, the yeast fitness was at most 0.5. With C5U G58A the figure was 0.88. With A21C A45C U47G C49U the figure was at most 0.5; with U8C C22A C33G G39C C46U, at most 0.5; with U8G C24A C30G A40G U47G, at most 0.5. Consider U28G A36G C66U, for which the yeast fitness amounted to 0.582. A14C A15U C30U C34G C61A U64A A69U: the yeast fitness was at most 0.5.

For C4U U28C G38C C61U, the yeast fitness is at most 0.5. With U13A U28C U64A the figure was 0.718; with U8G G9C C33A G68A, at most 0.5.

For the variant U19C A20C C31G, the yeast fitness is 0.542. In the case of A15U G25A G68A, the yeast fitness was 0.698. Turning to U28A C29G G51A G56A A69C, the yeast fitness is at most 0.5. With A36G A45G A65U the figure was 0.54. With G9A C11A C34G A36G A65C the figure was at most 0.5; with G9A G12C U13A G25A C30G, at most 0.5; with G6A C29U A43C C46U, 0.623. With U2A C5A C29U C62U A70U the figure was at most 0.5. Consider U3G A15G G23A, for which the yeast fitness was at most 0.5.

Turning to U32A A37C C55G, the yeast fitness turned out to be 0.503. Consider C5A C24G U26A C29G U32A C49U, for which the yeast fitness was at most 0.5.

As for G23C C31G G44C U47A A69C, the yeast fitness is at most 0.5. Consider C24A, for which the yeast fitness came out at 0.747. With C11U U19A U64C, the yeast fitness was found to be 0.664. With C5U U16C A20G C29A the figure was at most 0.5; with U3C G10A U13C G58C, at most 0.5. In the case of A36C A43U U47A U54A, the yeast fitness is at most 0.5. With G25A C49U A65U the figure was 0.849. With U26C C30G the figure was 0.651. As for A14C A20C C34U G44C G50C C62U, the yeast fitness is at most 0.5. With U2A A20C C55U the figure was 0.582; with U8C C22G, 0.935; with C30A U59C, 0.863. With A15G A21C C33G A43U the figure was 0.57; with C34G U59A, 0.538. Take G18A C27U U28C C31A C55G: the yeast fitness was at most 0.5. With G9C A15U A21C C29A the figure was 0.773; with C30U A40C G63C U64C, at most 0.5. With C11A C24U C34A A37U C62A C66A the figure was 0.599. As for C5U G39A A57C, the yeast fitness came to 0.656. With G44C G63A the figure was 0.83; with G12A A15C A45U, 0.87. For the variant G44C A65G, the yeast fitness stood at 1.06. On to A21G G51U G58A, for which the yeast fitness turned out to be 0.777. With U19G A20C U26C G41A C62G the figure was at most 0.5.

With G38C G68C, the yeast fitness amounted to 0.819. With C5U U53C the figure was 0.747; with A15U A70U, 0.836. Turning to A15U C33U G56A, the yeast fitness is at most 0.5.

For U3A A14U C62U, the yeast fitness was determined as 0.79. Consider U2C G23A C33G U35G C60U C62G, for which the yeast fitness was at most 0.5. G9A G41C: the yeast fitness amounted to 0.899. With G10A C49U the figure was 0.697. Turning to C31G C62U, the yeast fitness amounted to 1.07. With C33G C61U G67A the figure was 0.649; with U26G C27U G50C, at most 0.5. As for G25C U32C G41A, the yeast fitness is at most 0.5.

As to C5U C30G A36U G51A G52A U64G, the yeast fitness is at most 0.5. With U3A G10C A36U A40C C60G A70G the figure was at most 0.5; with G10C A15C A21C, at most 0.5. Consider A20C C22G C33A A42C C61U, for which the yeast fitness was at most 0.5. Regarding G17C G18C C22A C60A, the yeast fitness stood at 0.529. With U16A C30A A43C, the yeast fitness came to 1.04. With C5U C29A A57U A69C the figure was at most 0.5; with G10A G44A, 0.786; with U7C U59A, 0.765. With A45U C49G A65U the figure was 0.599; with A42C C60G, 0.608. For C29U C30G A70C, the yeast fitness is 0.536. For the variant C30U A37C C66U, the yeast fitness was at most 0.5. With G12A C29A A45G the figure was at most 0.5. With G23A C33U C34U A40U the figure was at most 0.5. Take G44C G52A U59C U64G: the yeast fitness stood at 0.553. With C5U U16C A69C the figure was 0.671; with A15C A20U C30A C31G, at most 0.5; with G6C A36C, 0.53.

G12C A40U C49G G50A: the yeast fitness is at most 0.5. With G23C U47A A57G G58C, the yeast fitness was at most 0.5.

For the variant C60A A70U, the yeast fitness is 0.68. With U2C C49G A65G the figure was 0.594. With A20U C31A A37C A45G G68A the figure was at most 0.5; with G18C A36U A70U, at most 0.5. With A14C C30U G68C the figure was at most 0.5.

Take U7A C30U: the yeast fitness is 0.614. On to U2C U35C U47C, for which the yeast fitness came to 0.788. With A15G C24G U32A G41A the figure was at most 0.5; with C11U A15C C27G A70G, at most 0.5. With C4A C11A C29G A40G C62G the figure was at most 0.5; with C5U G17C, 0.721; with A20U G44A, 0.662.

In the case of A20U U47A, the yeast fitness stood at 0.673.

With U54G C62G, the yeast fitness is 0.559. With U2A C5G A14U U19A G23C C29A C66A the figure was at most 0.5; with G38A A45C A69U, 0.684; with A15U A21G C49U, 0.556. With C11U C30G A40U A45U C55G the figure was 0.604. Take A15G C27G C55U: the yeast fitness is at most 0.5. Consider C33U A57C, for which the yeast fitness is at most 0.5. With G18A C34U U35C the figure was at most 0.5. As to A21G C33A A40C, the yeast fitness turned out to be 0.527. As to A43G C60U A65G, the yeast fitness turned out to be 0.535. In the case of C11A C24U U32G A40U U64G, the yeast fitness is at most 0.5. U8G A70C: the yeast fitness came to 0.633.

(Values after the RNAGym collection of RNA variant scans (doi:10.1126/science.aae0568).)
